The values that follow come from ChEMBL document CHEMBL4428047 (J Med Chem, 2016).

≈ marks a conversion by molar mass, not a printed value.

The nature of data set [1]: Clearance in rat liver microsomes assessed as drug turnover level at 1 uM incubated for 30 mins in presence of NADPH. It counts as ADME, Microsome. The conditions noted are these: read-out: CLH. The gist of the method: (§1)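 Parent compound at 1 µM incubated with liver microsomes (0.25 mg/mL) in 66.7 mM potassium phosphate with 1 mM NADPH, 37 °C, 30 min; % turnover measured by LC/MS.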
(In general: Microsomes from liver hold many membrane-bound enzymes, among them those of drug oxidation.)

Data set [2] in a line: Clearance in human liver microsomes assessed as drug turnover level at 1 uM incubated for 30 mins in presence of NADPH. The conditions noted are these: read-out: CLH. It counts as ADME, Microsome. The gist of the method:
as §1

Data set [3] is described as follows: Clearance in Sprague-Dawley rat at 0.5 mg/kg, iv by LC-MS method. The data set is classed as ADME, organism-based. The following applies: in vivo. In a few lines: (§2)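 Male Sprague-Dawley rats, two animals per study, dosed IV at 0.5 mg/kg as a solution in 100% DMSO. Unbound clearance calculated as total clearance divided by rat plasma fraction unbound (CLu = CL/fu).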

A short description of data set [4]: Apparent permeability in LLC-PK1 cells by LC-MS method. It counts as ADME, cell-based, Sus scrofa. The following applies: pig. In a few lines: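 Passive permeability across LLCPK1 monolayers; apparent permeability (Papp) obtained by mass balance with LC/MS quantitation.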
Data set [5] can be described thus: Unbound clearance in Sprague-Dawley rat at 0.5 mg/kg, iv by LC-MS method. The conditions noted are these: in vivo. The data set is classed as ADME, organism-based. In a few lines:
as §2

The nature of data set [6]: Aqueous equilibrium solubility at room temperature after 72 hrs at pH 7.4 by HPLC. The following applies: buffer. The data set is classed as physicochemical.
Data set [7] is described as follows: Oral bioavailability in Sprague-Dawley rat at 2 mg/kg by LC-MS method. It counts as ADME, organism-based. The conditions noted are these: in vivo.

For the molecule `C[C@H](Nc1ncnc(N)c1C#N)c1nc2ccc(F)cc2c(-c2ccccn2)c1-c1ccccn1`, the microsomal CLint at 1 µM was found to be 16 µL/min/mg in data set [1] and 47 µL/min/mg in data set [2].
The matching figures for `CNCCNC(=O)c1c(-c2ccccc2)c([C@H](C)Nc2ncnc(N)c2C#N)nc2ccc(F)cc12`: below 14 µL/min/mg and below 14 µL/min/mg.
Broadly, the clearance is a measure of how efficiently the substance is removed, as volume per time. Read a low clearance as inefficient removal. One may read the Papp as a coefficient for how fast a substance crosses the barrier. What is called solubility (thermodynamic) is solubility found after equilibrating the solid with the medium. As usually defined, the bioavailability is the share of a dose that reaches the circulation, judged against a reference dose that is usually intravenous. `CNC(=O)c1c(-c2ccccn2)c([C@H](C)Nc2ncnc(N)c2C#N)nc2cccc(F)c12` showed a clearance in data set [3] of 11.7 mL/min/kg. The Papp in data set [4] was 8 ×10⁻⁶ cm/s. The CL free in data set [5] is 67 mL/min/kg. This molecule showed a solubility (thermodynamic) at 72 h in data set [6] of 200 µg/mL (≈ 452 µM). In addition, the microsomal CLint at 1 µM in data set [1] and in data set [2] was below 14 µL/min/mg each time. In data set [7], this molecule yielded a bioavailability of 29%.
In the case of `C[C@H](Nc1ncnc(N)c1C#N)c1nc2ccc(F)cc2c(C(=O)N2CCS(=O)(=O)CC2)c1-c1ccccc1`, the figures for the microsomal CLint at 1 µM in data set [1] and in data set [2] were 78 µL/min/mg and 62 µL/min/mg, respectively.
As for `C[C@H](Nc1ncnc(N)c1C#N)c1nc2ccc(F)cc2c(C(=O)N2CCNCC2)c1-c1ccccc1`, in data set [3], the clearance is 15 mL/min/kg. The molecule further returned a CL free in data set [5] of 1000 mL/min/kg. Further, the results for the microsomal CLint at 1 µM in data set [1] and in data set [2] were 50 µL/min/mg and 82 µL/min/mg, respectively.
Regarding `CC(C)NC(=O)c1c(-c2ccccc2)c([C@H](C)Nc2ncnc(N)c2C#N)nc2ccc(F)cc12`, the microsomal CLint at 1 µM in data set [1] is below 14 µL/min/mg; in data set [2], 51 µL/min/mg.
The matching figures for `CCNC(=O)c1c(-c2ccccc2)c([C@H](C)Nc2ncnc(N)c2C#N)nc2ccc(F)cc12`: below 14 µL/min/mg and 22 µL/min/mg.
In data set [3], `CNC(=O)c1c(-c2ccccn2)c([C@H](C)Nc2ncnc(N)c2C#N)nc2ccc(F)cc12` gave a clearance of 8.33 mL/min/kg. Besides, in data set [4], the Papp turned out to be 14.6 ×10⁻⁶ cm/s. In data set [5], the CL free was found to be 38.3 mL/min/kg. In data set [6], this molecule showed a thermodynamic solubility at 72 h of 200 µg/mL (≈ 452 µM). In addition, the microsomal CLint at 1 µM in data set [1] and in data set [2] was below 14 µL/min/mg throughout. In addition, in data set [7], the bioavailability turned out to be 70%.
Take `CNC(=O)c1c(-c2ccccc2)c([C@H](C)Nc2ncnc(N)c2C#N)nc2ccc(F)cc12`: in data set [3], the clearance is 8.33 mL/min/kg. The same molecule gave a CL free in data set [5] of 75 mL/min/kg. The figures for the microsomal CLint at 1 µM in data set [1] and in data set [2] were 15 µL/min/mg and below 14 µL/min/mg, respectively.
The matching figures for `CNCCNC(=O)c1c(-c2ccccn2)c([C@H](C)Nc2ncnc(N)c2C#N)nc2ccc(F)cc12`: 16.7 mL/min/kg, 468 mL/min/kg, below 14 µL/min/mg and 33 µL/min/mg.
Consider `C[C@H](Nc1ncnc(N)c1C#N)c1nc2ccc(F)cc2c(C(=O)N2CC(O)C2)c1-c1ccccc1`, for which the microsomal CLint at 1 µM in data set [1] stood at 49 µL/min/mg; in data set [2], 40 µL/min/mg.
For `C[C@H](Nc1ncnc(N)c1C#N)c1nc2ccc(F)cc2c(C(N)=O)c1-c1ccccc1`, the clearance in data set [3] was 10 mL/min/kg. The microsomal CLint at 1 µM in data set [1] and in data set [2] was below 14 µL/min/mg each time.
For `C[C@H](Nc1ncnc(N)c1C#N)c1nc2ccc(F)cc2c(C(=O)N(C)C)c1-c1ccccc1`, the figures for the microsomal CLint at 1 µM in data set [1] and in data set [2] were 426 µL/min/mg and 198 µL/min/mg, respectively.
Regarding `CCNC(=O)c1c(-c2ccccn2)c([C@H](C)Nc2ncnc(N)c2C#N)nc2ccc(F)cc12`, the clearance in data set [3] was 3.33 mL/min/kg. The molecule also registered a CL free in data set [5] of 102 mL/min/kg. Also, the microsomal CLint at 1 µM in data set [1] and in data set [2] was below 14 µL/min/mg throughout.
Turning to `CC(Nc1ncnc(N)c1C#N)c1nc2ccc(F)cc2c(C(=O)N2CCNCC2)c1-c1ccccn1` (racemic), the figures for the microsomal CLint at 1 µM in data set [1] and in data set [2] were 17 µL/min/mg and 24 µL/min/mg, respectively.
For the molecule `CC(Nc1ncnc(N)c1C#N)c1nc2ccc(F)cc2c(C(=O)N2CC(O)C2)c1-c1ccccn1` (racemic), the microsomal CLint at 1 µM in data set [1] and in data set [2] was below 14 µL/min/mg throughout.
On to `C[C@H](Nc1ncnc2[nH]cnc12)c1cc2ccc(F)cc2nc1-c1ccccn1` [AMG-319], for which the clearance in data set [3] was 5 mL/min/kg. Also, the apparent permeability coefficient (Papp) in data set [4] came out at 30 ×10⁻⁶ cm/s. Moreover, the CL free in data set [5] amounted to 45 mL/min/kg. In data set [6], this molecule gave a solubility (thermodynamic) at 72 h above 200 µg/mL. In addition, the microsomal CLint at 1 µM in data set [1] and in data set [2] was below 14 µL/min/mg throughout. The bioavailability in data set [7] worked out at 54%.
